Laboratory results taken from ChEMBL document CHEMBL4689842, “EUbOPEN Chemogenomics Library wave 1” (2021).

Legend:
Type in all cases: toxicity, cell-based
HEK-293T = assay: Incucyte cell viability with HEK293T; settings: human, 10 µM, compound concentration 10 uM; further: filed as whole numbers so only -1 and 0 and 1 occur
U2OS = assay: Incucyte cell viability with U2OS; settings: human, 10 µM, compound concentration 10 uM; further: filed as whole numbers so only -1 and 0 and 1 occur
Fibroblast = assay: Multiplex assay against human fibroblast
Procedure, shortened: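 Cells stained live at seeding with Hoechst33342, BioTracker Green Microtubule Cytoskeleton Dye, MitoTracker Red and Annexin V Alexa Fluor 680 were imaged on a CQ1 microscope at 37°C and 5% CO2 after compound addition. Their classification by CellPathfinder machine-learning gating ran from Hoechst high-intensity objects versus normal cells, to healthy, pyknosed or fragmented nuclei among normal cells, to mitotic or apoptotic among pyknosed cells. Tubulin, mitochondrial-mass and membrane-permeability phenotypes are per cents of healthy-nucleus cells.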

[1] = 6 h, replicate number 1, timepoint 6 hours
[2] = 12 h, replicate number 1, timepoint 12 hours
[3] = 18 h, replicate number 1, timepoint 18 hours
[4] = 24 h, replicate number 1, timepoint 24 hours
[5] = 12 h, 1 µM, compound concentration 1 uM, replicate 1
[6] = 12 h, 1 µM, compound concentration 1 uM, replicate 2
[7] = 12 h, 10 µM, compound concentration 10 uM, replicate 1
[8] = 12 h, 10 µM, compound concentration 10 uM, replicate 2
[9] = 24 h, 1 µM, compound concentration 1 uM, replicate 1
[10] = 24 h, 1 µM, compound concentration 1 uM, replicate 2
[11] = 24 h, 10 µM, compound concentration 10 uM, replicate 1
[12] = 24 h, 10 µM, compound concentration 10 uM, replicate 2
[13] = 48 h, 1 µM, compound concentration 1 uM, replicate 1
[14] = 48 h, 1 µM, compound concentration 1 uM, replicate 2
[15] = 48 h, 10 µM, compound concentration 10 uM, replicate 1
[16] = 48 h, 10 µM, compound concentration 10 uM, replicate 2

SMILES: CC(C)[C@H](CO)Nc1nc(Nc2cccc(Cl)c2)c2ncn(C(C)C)c2n1 [PURVALANOLA]
- Growth Rate (HEK-293T; [1]): 0
- Growth Rate (HEK-293T; [2]): 0
- Growth Rate (HEK-293T; [3]): 0
- Growth Rate (HEK-293T; [4]): 0
- Growth Rate (U2OS; [1]): 0
- Growth Rate (U2OS; [2]): 0
- Growth Rate (U2OS; [3]): 0
- Growth Rate (U2OS; [4]): 0
- Population Apoptotic (%) (Fibroblast; [5]): 65%
- Population Fragmented Nuclei (%) (Fibroblast; [5]): 30%
- Population Healthy Nuclei (%) (Fibroblast; [5]): 39%
- Population Hoechst High Intensity Objects (%) (Fibroblast; [5]): 17%
- Population Membrane Permeable-Phenotype (%) (Fibroblast; [5]): 20%
- Population Mitochondria Different-Phenotype (%) (Fibroblast; [5]): 7%
- Population Mitotic Cells (%) (Fibroblast; [5]): 35%
- Population Normal (%) (Fibroblast; [5]): 82%
- Population Pyknosed Nuclei (%) (Fibroblast; [5]): 30%
- Population Tubulin-Different-Phenotype (%) (Fibroblast; [5]): 48%
- Total Cell Count (Fibroblast; [5]): 241
- Population Apoptotic (%) (Fibroblast; [6]): 50%
- Population Fragmented Nuclei (%) (Fibroblast; [6]): 8%
- Population Healthy Nuclei (%) (Fibroblast; [6]): 88%
- Population Hoechst High Intensity Objects (%) (Fibroblast; [6]): 10%
- Population Membrane Permeable-Phenotype (%) (Fibroblast; [6]): 7%
- Population Mitochondria Different-Phenotype (%) (Fibroblast; [6]): 21%
- Population Mitotic Cells (%) (Fibroblast; [6]): 50%
- Population Normal (%) (Fibroblast; [6]): 89%
- Population Pyknosed Nuclei (%) (Fibroblast; [6]): 3%
- Population Tubulin-Different-Phenotype (%) (Fibroblast; [6]): 15%
- Total Cell Count (Fibroblast; [6]): 111
- Population Apoptotic (%) (Fibroblast; [7]): 65%
- Population Fragmented Nuclei (%) (Fibroblast; [7]): 24%
- Population Healthy Nuclei (%) (Fibroblast; [7]): 38%
- Population Hoechst High Intensity Objects (%) (Fibroblast; [7]): 17%
- Population Membrane Permeable-Phenotype (%) (Fibroblast; [7]): 10%
- Population Mitochondria Different-Phenotype (%) (Fibroblast; [7]): 54%
- Population Mitotic Cells (%) (Fibroblast; [7]): 34%
- Population Normal (%) (Fibroblast; [7]): 82%
- Population Pyknosed Nuclei (%) (Fibroblast; [7]): 36%
- Population Tubulin-Different-Phenotype (%) (Fibroblast; [7]): 95%
- Total Cell Count (Fibroblast; [7]): 143
- Population Apoptotic (%) (Fibroblast; [8]): 83%
- Population Fragmented Nuclei (%) (Fibroblast; [8]): 13%
- Population Healthy Nuclei (%) (Fibroblast; [8]): 79%
- Population Hoechst High Intensity Objects (%) (Fibroblast; [8]): 7%
- Population Membrane Permeable-Phenotype (%) (Fibroblast; [8]): 23%
- Population Mitochondria Different-Phenotype (%) (Fibroblast; [8]): 95%
- Population Mitotic Cells (%) (Fibroblast; [8]): 16%
- Population Normal (%) (Fibroblast; [8]): 92%
- Population Pyknosed Nuclei (%) (Fibroblast; [8]): 6%
- Population Tubulin-Different-Phenotype (%) (Fibroblast; [8]): 98%
- Total Cell Count (Fibroblast; [8]): 66
- Population Apoptotic (%) (Fibroblast; [9]): 48%
- Population Fragmented Nuclei (%) (Fibroblast; [9]): 32%
- Population Healthy Nuclei (%) (Fibroblast; [9]): 49%
- Population Hoechst High Intensity Objects (%) (Fibroblast; [9]): 18%
- Population Membrane Permeable-Phenotype (%) (Fibroblast; [9]): 24%
- Population Mitochondria Different-Phenotype (%) (Fibroblast; [9]): 7%
- Population Mitotic Cells (%) (Fibroblast; [9]): 51%
- Population Normal (%) (Fibroblast; [9]): 81%
- Population Pyknosed Nuclei (%) (Fibroblast; [9]): 18%
- Population Tubulin-Different-Phenotype (%) (Fibroblast; [9]): 60%
- Total Cell Count (Fibroblast; [9]): 248
- Population Apoptotic (%) (Fibroblast; [10]): 60%
- Population Fragmented Nuclei (%) (Fibroblast; [10]): 8%
- Population Healthy Nuclei (%) (Fibroblast; [10]): 83%
- Population Hoechst High Intensity Objects (%) (Fibroblast; [10]): 6%
- Population Membrane Permeable-Phenotype (%) (Fibroblast; [10]): 5%
- Population Mitochondria Different-Phenotype (%) (Fibroblast; [10]): 23%
- Population Mitotic Cells (%) (Fibroblast; [10]): 40%
- Population Normal (%) (Fibroblast; [10]): 93%
- Population Pyknosed Nuclei (%) (Fibroblast; [10]): 8%
- Population Tubulin-Different-Phenotype (%) (Fibroblast; [10]): 9%
- Total Cell Count (Fibroblast; [10]): 157
- Population Apoptotic (%) (Fibroblast; [11]): 72%
- Population Fragmented Nuclei (%) (Fibroblast; [11]): 26%
- Population Healthy Nuclei (%) (Fibroblast; [11]): 47%
- Population Hoechst High Intensity Objects (%) (Fibroblast; [11]): 20%
- Population Membrane Permeable-Phenotype (%) (Fibroblast; [11]): 16%
- Population Mitochondria Different-Phenotype (%) (Fibroblast; [11]): 63%
- Population Mitotic Cells (%) (Fibroblast; [11]): 27%
- Population Normal (%) (Fibroblast; [11]): 79%
- Population Pyknosed Nuclei (%) (Fibroblast; [11]): 25%
- Population Tubulin-Different-Phenotype (%) (Fibroblast; [11]): 94%
- Total Cell Count (Fibroblast; [11]): 145
- Population Apoptotic (%) (Fibroblast; [12]): 80%
- Population Fragmented Nuclei (%) (Fibroblast; [12]): 16%
- Population Healthy Nuclei (%) (Fibroblast; [12]): 65%
- Population Hoechst High Intensity Objects (%) (Fibroblast; [12]): 8%
- Population Membrane Permeable-Phenotype (%) (Fibroblast; [12]): 50%
- Population Mitochondria Different-Phenotype (%) (Fibroblast; [12]): 100%
- Population Mitotic Cells (%) (Fibroblast; [12]): 20%
- Population Normal (%) (Fibroblast; [12]): 91%
- Population Pyknosed Nuclei (%) (Fibroblast; [12]): 17%
- Population Tubulin-Different-Phenotype (%) (Fibroblast; [12]): 100%
- Total Cell Count (Fibroblast; [12]): 66
- Population Apoptotic (%) (Fibroblast; [13]): 60%
- Population Fragmented Nuclei (%) (Fibroblast; [13]): 39%
- Population Healthy Nuclei (%) (Fibroblast; [13]): 51%
- Population Hoechst High Intensity Objects (%) (Fibroblast; [13]): 19%
- Population Membrane Permeable-Phenotype (%) (Fibroblast; [13]): 23%
- Population Mitochondria Different-Phenotype (%) (Fibroblast; [13]): 4%
- Population Mitotic Cells (%) (Fibroblast; [13]): 40%
- Population Normal (%) (Fibroblast; [13]): 80%
- Population Pyknosed Nuclei (%) (Fibroblast; [13]): 9%
- Population Tubulin-Different-Phenotype (%) (Fibroblast; [13]): 49%
- Total Cell Count (Fibroblast; [13]): 203
- Population Apoptotic (%) (Fibroblast; [14]): 50%
- Population Fragmented Nuclei (%) (Fibroblast; [14]): 23%
- Population Healthy Nuclei (%) (Fibroblast; [14]): 73%
- Population Hoechst High Intensity Objects (%) (Fibroblast; [14]): 8%
- Population Membrane Permeable-Phenotype (%) (Fibroblast; [14]): 16%
- Population Mitochondria Different-Phenotype (%) (Fibroblast; [14]): 0%
- Population Mitotic Cells (%) (Fibroblast; [14]): 50%
- Population Normal (%) (Fibroblast; [14]): 91%
- Population Pyknosed Nuclei (%) (Fibroblast; [14]): 2%
- Population Tubulin-Different-Phenotype (%) (Fibroblast; [14]): 34%
- Total Cell Count (Fibroblast; [14]): 74
- Population Apoptotic (%) (Fibroblast; [15]): 85%
- Population Fragmented Nuclei (%) (Fibroblast; [15]): 32%
- Population Healthy Nuclei (%) (Fibroblast; [15]): 49%
- Population Hoechst High Intensity Objects (%) (Fibroblast; [15]): 17%
- Population Membrane Permeable-Phenotype (%) (Fibroblast; [15]): 11%
- Population Mitochondria Different-Phenotype (%) (Fibroblast; [15]): 79%
- Population Mitotic Cells (%) (Fibroblast; [15]): 15%
- Population Normal (%) (Fibroblast; [15]): 82%
- Population Pyknosed Nuclei (%) (Fibroblast; [15]): 18%
- Population Tubulin-Different-Phenotype (%) (Fibroblast; [15]): 92%
- Total Cell Count (Fibroblast; [15]): 131
- Population Apoptotic (%) (Fibroblast; [16]): 50%
- Population Fragmented Nuclei (%) (Fibroblast; [16]): 37%
- Population Healthy Nuclei (%) (Fibroblast; [16]): 60%
- Population Hoechst High Intensity Objects (%) (Fibroblast; [16]): 18%
- Population Membrane Permeable-Phenotype (%) (Fibroblast; [16]): 7%
- Population Mitochondria Different-Phenotype (%) (Fibroblast; [16]): 59%
- Population Mitotic Cells (%) (Fibroblast; [16]): 50%
- Population Normal (%) (Fibroblast; [16]): 81%
- Population Pyknosed Nuclei (%) (Fibroblast; [16]): 2%
- Population Tubulin-Different-Phenotype (%) (Fibroblast; [16]): 96%
- Total Cell Count (Fibroblast; [16]): 117
